Assay results reported in ChEMBL document CHEMBL1131446, “New 1,4-dihydropyridines conjugated to furoxanyl moieties, endowed with both nitric oxide-like and calcium channel antagonist vasodilator activities” (J Med Chem, 1998).

Columns and labels:
[1] = target: T1, Voltage-dependent L-type calcium channel subunit alpha-1D (Rattus norvegicus, UniProt P27732); assay: Inhibitory concentration for L-type [Ca2+] channels was measured through displacement of [3H]nitrendipine on rat cortex homogenates.; type: tissue-based
[2] = target: T1, Voltage-dependent L-type calcium channel subunit alpha-1D; assay: Binding affinity for L-type [Ca2+] channels was measured through displacement of [3H]nitrendipine on rat cortex homogenates.; type: tissue-based
Rattus norvegicus [3] = species: Rattus norvegicus; assay: Vasodilator activity was measured on rat aorta.
Rattus norvegicus [4] = species: Rattus norvegicus; assay: Vasodilator activity was measured on rat aorta in the presence of methylene blue (MB).
Rattus norvegicus [5] = species: Rattus norvegicus; assay: […]; type: functional
Procedure, shortened: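 Nitrite formation measured as an index of NO release. Compound incubated in pH 7.4 buffer with a 50-fold molar excess of L-cysteine at 37 °C. After 1 h, nitrite was detected by the Griess reaction. Values are expressed as % NO₂⁻ (mol/mol).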

T1 sequence (P27732 whole entry): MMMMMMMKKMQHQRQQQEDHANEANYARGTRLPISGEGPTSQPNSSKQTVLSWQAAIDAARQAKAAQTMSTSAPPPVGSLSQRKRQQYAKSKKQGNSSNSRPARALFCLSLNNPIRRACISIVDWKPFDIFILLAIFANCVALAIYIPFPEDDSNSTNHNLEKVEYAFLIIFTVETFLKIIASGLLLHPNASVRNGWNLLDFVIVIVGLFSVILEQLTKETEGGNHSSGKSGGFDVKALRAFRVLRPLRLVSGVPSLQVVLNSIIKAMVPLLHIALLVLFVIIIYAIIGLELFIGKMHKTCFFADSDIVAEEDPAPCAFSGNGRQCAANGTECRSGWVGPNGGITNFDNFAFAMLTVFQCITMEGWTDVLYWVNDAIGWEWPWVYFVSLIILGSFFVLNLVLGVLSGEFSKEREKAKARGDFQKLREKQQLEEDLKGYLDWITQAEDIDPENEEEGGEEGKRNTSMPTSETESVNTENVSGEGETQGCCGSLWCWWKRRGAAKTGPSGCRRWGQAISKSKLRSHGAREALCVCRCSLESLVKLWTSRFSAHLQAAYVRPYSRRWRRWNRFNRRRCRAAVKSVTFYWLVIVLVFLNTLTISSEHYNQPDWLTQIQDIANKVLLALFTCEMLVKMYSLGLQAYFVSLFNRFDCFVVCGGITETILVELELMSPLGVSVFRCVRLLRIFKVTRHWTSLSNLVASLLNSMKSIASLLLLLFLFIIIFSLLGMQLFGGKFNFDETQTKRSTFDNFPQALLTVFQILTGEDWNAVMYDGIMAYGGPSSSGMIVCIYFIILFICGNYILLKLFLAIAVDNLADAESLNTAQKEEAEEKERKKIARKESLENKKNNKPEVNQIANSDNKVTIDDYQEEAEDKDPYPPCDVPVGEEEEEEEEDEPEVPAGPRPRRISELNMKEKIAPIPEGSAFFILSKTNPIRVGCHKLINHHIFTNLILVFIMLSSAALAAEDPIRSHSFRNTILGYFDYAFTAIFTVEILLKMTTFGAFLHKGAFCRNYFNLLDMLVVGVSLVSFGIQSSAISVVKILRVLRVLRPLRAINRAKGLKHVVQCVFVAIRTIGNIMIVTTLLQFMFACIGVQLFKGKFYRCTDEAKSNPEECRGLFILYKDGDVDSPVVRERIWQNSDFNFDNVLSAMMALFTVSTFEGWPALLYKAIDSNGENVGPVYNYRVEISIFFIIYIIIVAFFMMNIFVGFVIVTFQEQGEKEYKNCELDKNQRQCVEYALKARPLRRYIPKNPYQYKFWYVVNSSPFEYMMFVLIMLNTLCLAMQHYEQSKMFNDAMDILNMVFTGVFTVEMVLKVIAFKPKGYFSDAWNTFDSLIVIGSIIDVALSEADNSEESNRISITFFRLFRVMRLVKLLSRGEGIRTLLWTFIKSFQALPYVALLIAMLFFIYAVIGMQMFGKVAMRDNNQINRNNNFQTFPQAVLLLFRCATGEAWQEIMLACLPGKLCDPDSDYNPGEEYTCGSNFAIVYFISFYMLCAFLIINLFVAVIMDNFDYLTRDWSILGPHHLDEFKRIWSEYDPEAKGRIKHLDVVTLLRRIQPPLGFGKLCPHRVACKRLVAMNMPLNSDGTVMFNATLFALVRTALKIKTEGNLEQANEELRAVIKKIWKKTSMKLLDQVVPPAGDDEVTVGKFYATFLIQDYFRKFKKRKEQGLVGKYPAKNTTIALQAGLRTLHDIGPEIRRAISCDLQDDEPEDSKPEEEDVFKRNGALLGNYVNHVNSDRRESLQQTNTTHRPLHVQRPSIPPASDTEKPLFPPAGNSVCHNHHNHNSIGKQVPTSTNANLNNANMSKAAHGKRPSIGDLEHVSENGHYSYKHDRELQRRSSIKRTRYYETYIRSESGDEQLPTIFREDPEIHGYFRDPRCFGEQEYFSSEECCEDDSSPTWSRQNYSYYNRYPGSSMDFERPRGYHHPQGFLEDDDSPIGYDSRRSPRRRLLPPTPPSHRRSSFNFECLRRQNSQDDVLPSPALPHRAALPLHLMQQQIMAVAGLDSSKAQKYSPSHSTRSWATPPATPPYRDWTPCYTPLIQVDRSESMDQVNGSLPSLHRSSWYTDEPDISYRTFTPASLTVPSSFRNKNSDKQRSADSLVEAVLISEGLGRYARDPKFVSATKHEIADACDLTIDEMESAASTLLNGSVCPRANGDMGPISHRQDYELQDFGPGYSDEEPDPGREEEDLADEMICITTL

SMILES	IC50 [1] [µM]	Ki [2] [µM]	EC50 (Rattus norvegicus [3]) [µM]	EC50 iGC (Rattus norvegicus [4]) [µM]	Nitric oxide (Rattus norvegicus [5]) [%]
COC(=O)C1=C(C)N=C(C)/C(=C(/O)OC)C1c1ccccc1OCc1nonc1C (centres undefined)	0.059	0.027	0.041	0.046	
COC(=O)C1=C(C)N=C(C)/C(=C(/O)OC)C1c1cccc(OCc2c(C(N)=O)no[n+]2[O-])c1 (centres undefined)	3.6	1.6	1.2	3.7	7.6
COC(=O)C1=C(C)N=C(C)/C(=C(/O)OC)C1c1cccc(OCc2no[n+]([O-])c2C)c1 (centres undefined)	0.82	0.37	0.5	0.54	<0.5
COC(=O)C1=C(C)N=C(C)/C(=C(/O)OC)C1c1ccccc1OCc1no[n+]([O-])c1C(N)=O (centres undefined)	1.5	0.67	0.55	0.94	13
COC(=O)C1=C(C)N=C(C)/C(=C(/O)OC)C1c1ccccc1OCc1c(C(N)=O)no[n+]1[O-] (centres undefined)	0.78	0.35	0.56	0.64	12.3
COC(=O)C1=C(C)N=C(C)/C(=C(/O)OC)C1c1cccc(OCCO[N+](=O)[O-])c1 (centres undefined)	0.97	0.44	0.75	0.75	<0.5
COC(=O)C1=C(C)N=C(C)/C(=C(/O)OC)C1c1ccccc1OCc1no[n+]([O-])c1C (centres undefined)	0.04	0.018	0.043	0.046	0.9
COC(=O)C1=C(C)N=C(C)/C(=C(/O)OC)C1c1cccc(OCc2c(C#N)no[n+]2[O-])c1 (centres undefined)	0.5	0.22	0.011		31.5
COC(=O)C1=C(C)NC(C)=C(C(=O)OC)C1c1ccccc1[N+](=O)[O-] [NIFEDIPINE]			0.0032	0.0034	
COC(=O)C1=C(C)N=C(C)/C(=C(/O)OC)C1c1cccc(OCc2no[n+]([O-])c2C(N)=O)c1 (centres undefined)	2	0.92	0.71	1.5	6
COC(=O)C1=C(C)N=C(C)/C(=C(/O)OC)C1c1cccc(OCc2nonc2C#N)c1 (centres undefined)	0.59	0.27	0.31	0.3	
COC(=O)C1=C(C)N=C(C)/C(=C(/O)OC)C1c1ccccc1OCc1c(C#N)no[n+]1[O-] (centres undefined)	0.067	0.03	0.0094	0.05	24
COC(=O)C1=C(C)N=C(C)/C(=C(/O)OC)C1c1cccc(OCc2c(C)no[n+]2[O-])c1 (centres undefined)	0.61	0.28	0.4	0.4	<0.5
COC(=O)C1=C(C)N=C(C)/C(=C(/O)OC)C1c1cccc(OCc2nonc2C(N)=O)c1 (centres undefined)	5.1	2.3	3.5	3.3	
COC(=O)C1=C(C)N=C(C)/C(=C(/O)OC)C1c1ccccc1OCc1nonc1C#N (centres undefined)	0.01	0.0047	0.0066	0.0066	
COC(=O)C1=C(C)N=C(C)/C(=C(/O)OC)C1c1ccccc1OCc1nonc1C(N)=O (centres undefined)	0.88	0.4	0.97	0.91	
COC(=O)C1=C(C)N=C(C)/C(=C(/O)OC)C1c1ccccc1OCCO[N+](=O)[O-] (centres undefined)	0.085	0.038	0.056	0.054	<0.5
COC(=O)C1=C(C)N=C(C)/C(=C(/O)OC)C1c1ccccc1OCc1no[n+]([O-])c1C#N (centres undefined)	0.027	0.021	0.0044	0.022	40.8
COC(=O)C1=C(C)N=C(C)/C(=C(/O)OC)C1c1ccccc1OCc1c(C)no[n+]1[O-] (centres undefined)	0.072	0.032	0.078	0.076	1.8
COC(=O)C1=C(C)N=C(C)/C(=C(/O)OC)C1c1cccc(OCc2no[n+]([O-])c2C#N)c1 (centres undefined)	0.5	0.23	0.0033		43.8
COC(=O)C1=C(C)N=C(C)/C(=C(/O)OC)C1c1cccc(OCc2nonc2C)c1 (centres undefined)	0.72	0.32	0.64	0.62	
